Consider 6 compounds from BindingDB's records for doi:10.1016/j.bmcl.2017.04.043 (Vanderbilt University Medical Center, 2017).

For data set [1], the target named is T1, Cytochrome P450 1A2 (Homo sapiens, UniProt P05177).
T1 sequence (P05177 whole entry): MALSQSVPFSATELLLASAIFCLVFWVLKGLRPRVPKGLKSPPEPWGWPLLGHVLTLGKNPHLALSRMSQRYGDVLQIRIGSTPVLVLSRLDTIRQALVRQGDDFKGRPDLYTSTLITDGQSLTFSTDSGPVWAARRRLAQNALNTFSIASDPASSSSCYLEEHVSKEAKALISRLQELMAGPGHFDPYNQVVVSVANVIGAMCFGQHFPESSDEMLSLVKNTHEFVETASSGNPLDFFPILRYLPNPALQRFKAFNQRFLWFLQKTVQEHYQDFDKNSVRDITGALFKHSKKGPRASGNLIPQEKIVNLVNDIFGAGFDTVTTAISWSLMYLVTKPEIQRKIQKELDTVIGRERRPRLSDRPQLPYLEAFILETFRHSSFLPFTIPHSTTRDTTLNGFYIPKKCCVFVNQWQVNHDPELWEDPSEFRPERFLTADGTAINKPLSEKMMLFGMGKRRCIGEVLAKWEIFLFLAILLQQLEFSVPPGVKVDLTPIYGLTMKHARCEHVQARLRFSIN
As to the kind of experiment: ChEBML_1679936. An excerpt: Induction of CYP1A2 in cryopreserved human hepatocytes measured after 48 hrs

In data set [2] the target is T2, Muscarinic acetylcholine receptor M4 (Homo sapiens, UniProt P08173).
T2 sequence (P08173 whole entry): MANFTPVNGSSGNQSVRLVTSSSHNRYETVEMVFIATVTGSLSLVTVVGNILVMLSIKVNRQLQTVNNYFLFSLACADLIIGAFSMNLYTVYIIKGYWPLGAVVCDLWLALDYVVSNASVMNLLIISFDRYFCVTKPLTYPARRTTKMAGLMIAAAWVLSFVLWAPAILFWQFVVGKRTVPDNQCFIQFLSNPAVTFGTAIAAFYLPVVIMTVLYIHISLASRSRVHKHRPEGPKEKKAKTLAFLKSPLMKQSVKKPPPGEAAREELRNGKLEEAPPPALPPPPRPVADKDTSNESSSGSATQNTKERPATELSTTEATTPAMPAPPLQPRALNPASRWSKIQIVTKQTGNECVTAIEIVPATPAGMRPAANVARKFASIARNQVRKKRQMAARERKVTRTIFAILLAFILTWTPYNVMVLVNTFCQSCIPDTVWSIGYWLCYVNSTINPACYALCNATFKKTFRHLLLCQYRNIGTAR
Nature of the data set: ChEBML_1679899. The source says: (§1) Positive allosteric modulation of human M4 receptor expressed in CHO cells coexpressing Gqi5 assessed as increase in acetylcholine-induced calcium mobilization

Data set [3] has as its target T2, Muscarinic acetylcholine receptor M4. The data set is described as §1. In short, it runs like this:
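Calcium mobilization in CHO cells expressing hM4 with Gqi5. Compound added in presence of a fixed EC20 concentration of acetylcholine. Values are means of three independent experiments, each run in triplicate.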

By EC50 is commonly meant the concentration that produces a half-maximal response. `Cc1nnc2sc(C(=O)NCc3ccc(-c4cccnc4F)cc3)c(N)c2c1C` had an EC50 in data set [1] greater than 50000 nM.

`Cc1cc(-c2ccc(CNC(=O)c3sc4nnc(C)c(C)c4c3N)cc2)cnc1F` returned an EC50 in data set [2] of 776 nM.

For the compound `Cc1nnc2sc(C(=O)NCc3ccc(-c4ccnc(F)c4)cc3)c(N)c2c1C`, the EC50 in data set [3] was determined as 49 nM.

`Cc1nnc2sc(C(=O)NCc3ccc(-c4ccncc4)cc3)c(N)c2c1C`: the concentration giving a half-maximal response (EC50) in data set [3] is 26.9 nM.

`Cc1nnc2sc(C(=O)NCc3ccc(-c4cccnc4)cc3)c(N)c2c1C` gave an EC50 in data set [2] of 63.1 nM.

Regarding `Cc1nnc2sc(C(=O)NCc3ccc(-c4cnccn4)cc3)c(N)c2c1C`, the EC50 in data set [3] worked out at 100 nM.
